The source of these data is publication PMC6198128 (Redox Biology, 2018).

“And” between values parts separate entries of the source, which are not always exact repeats. Equal values may be shown once. Read-outs that look alike come from different tables or passages of the source.

Experiment [1] relates to calf thymus DNA (ctDNA). The experiment is described as follows: DNA intercalation assay. The following applies: cell-free, 15 µg/mL ctDNA, 1.5 µM ethidium bromide; complex 5, 10 and 20 µM; doxorubicin 10 µM. It counts as binding. In outline:
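Ethidium bromide displacement from calf thymus DNA in saline: 15 µg/mL ctDNA, 1.5 µM ethidium bromide, test compound at 5, 10 and 20 µM. Vehicle (0.1% DMSO) was the negative control and doxorubicin (10 µM) the positive control. Fluorescence was read at excitation 320 nm and emission 600 nm. Lower fluorescence was taken as intercalation.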

The test system of experiment [2] is HL-60 cells. It is filed as cell-based, human. As to conditions: for apoptotic cells (annexin V-FITC/PI): HL-60, 24 and 48 h, p < 0.05, DOX 2 µM, OXA 2.5 µM; for effect of pretreatment on complex-induced apoptosis: HL-60, 2 h pretreatment (5 mM NAC or 5 µM inhibitor), then 4 µM complex for 48 h.
Experiment [3] deals with HSC-3 (human oral squamous cell carcinoma). The experiment is described as follows: Alamar blue cytotoxicity assay, HSC-3. It counts as cell-based. The following applies: read-out: IC50 in µM. On the technique in general: Resazurin is reduced to fluorescent resorufin, in cell work by metabolically active cells.
The subject of experiment [4] is MRC-5 (human lung fibroblast). The experiment is described as follows: Alamar blue cytotoxicity assay, MRC-5. It is filed as cell-based. As to conditions: read-out: IC50 in µM.
The test system of experiment [5] is K-562 (human chronic myelogenous leukemia). In words: Alamar blue cytotoxicity assay, K-562. It counts as cell-based. The following applies: read-out: IC50 in µM.
In experiment [6] the test system is HL-60 cells. The experiment is described as follows: Mitochondrial transmembrane potential. It counts as cell-based, human. As to conditions: HL-60, rhodamine 123, 24 h, p < 0.05; DOX 2 µM, OXA 2.5 µM. A digest of the protocol: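 HL-60 cells were grown in RPMI-1640 with 10% FBS, 2 mM L-glutamine and 50 µg/mL gentamycin at 37 °C, 5% CO2. After treatment, cells were loaded with rhodamine 123 (5 µg/mL) for 15 min at 37 °C in the dark and washed in saline.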

Experiment [7] concerns HL-60 cells. It counts as cell-based, human.
In experiment [8] the test system is HepG2 (human hepatocellular carcinoma). The experiment is described as follows: Alamar blue cytotoxicity assay, HepG2. It is filed as cell-based. As to conditions: read-out: IC50 in µM.
Experiment [9] has as its system MCF-7 (human breast carcinoma). In words: Alamar blue cytotoxicity assay, MCF-7. It counts as cell-based. As to conditions: read-out: IC50 in µM.
Experiment [10] deals with PBMC (human peripheral blood mononuclear cells). In words: Alamar blue cytotoxicity assay, PBMC. It counts as cell-based. As to conditions: 72 h, read-out: IC50 in µM.
Experiment [11] deals with HL-60 (human promyelocytic leukemia). In words: Alamar blue cytotoxicity assay, HL-60. The following applies: read-out: IC50 in µM. It is filed as cell-based.
Experiment [12] concerns caspase-3 in HL-60 cells. The experiment is described as follows: Caspase-3 colorimetric activation assay. It counts as cell-based, human. As to conditions: HL-60, DEVD-pNA substrate, 48 h, p < 0.05; DOX 2 µM. A digest of the protocol:
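HL-60 cells were treated with test compound and lysed, and caspase-3 activity was read with a colorimetric kit using DEVD-pNA substrate, with absorbance at 405 nm. Total protein was measured by Bradford, and activity was expressed as specific activity per 10 mg protein. Data are mean ± S.E.M., with ANOVA and Student–Newman–Keuls test (p < 0.05) against vehicle.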

In experiment [13] the test system is B16-F10 (mouse melanoma). The experiment is described as follows: Alamar blue cytotoxicity assay, B16-F10. The following applies: read-out: IC50 in µM. It is filed as cell-based.
Experiment [14] deals with SCC-9 (human oral squamous cell carcinoma). In words: Alamar blue cytotoxicity assay, SCC-9. It is filed as cell-based. As to conditions: Homo sapiens, SCC-9, 72 h, read-out: IC50 in µM.
Experiment [15] concerns HCT116 (human colon carcinoma). In words: Alamar blue cytotoxicity assay, HCT116. It counts as cell-based. As to conditions: read-out: IC50 in µM.
Experiment [16] has as its system HL-60 cells. The experiment is described as follows: Morphological analysis. It counts as cell-based, human. As to conditions: 24 and 48 h, DOX 2 µM, OXA 2.5 µM; for cell morphology: HL-60, May-Grunwald-Giemsa; for forward light scatter (FSC) / side scatter (SCC): HL-60, flow cytometry. In outline:
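HL-60 cells were treated for 24 and 48 h, then stained with May-Grunwald-Giemsa and examined by light microscopy. In parallel, forward and side light scatter were quantified by flow cytometry, recording 10^4 events per sample with debris excluded. Vehicle was the negative control, with doxorubicin and oxaliplatin as positive controls.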
(In general: Flow cytometry measures light scatter and fluorescence of single cells or particles in a stream.)

Experiment [17] relates to HL-60 cells. In words: Internucleosomal DNA fragmentation and cell cycle distribution. It is filed as cell-based, human. In outline: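 After 24 or 48 h treatment, HL-60 cells were permeabilized and stained with propidium iodide, and DNA content was measured by flow cytometry. 10^4 events were recorded per sample with debris excluded. Sub-G0/G1 was taken as internucleosomal DNA fragmentation, alongside G0/G1, S and G2/M fractions. Doxorubicin and oxaliplatin were positive controls; ANOVA with Student–Newman–Keuls test.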

Experiment [18] relates to non-cancer cells (MRC-5 and PBMC). In words: Alamar blue cytotoxicity assay, non-cancer cells. It is filed as cell-based, human. As to conditions: not cytotoxic at the concentrations tested, 72 h. A digest of the protocol: (§1)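 Human and mouse cell lines plus primary human PBMC (donor informed consent) grown in RPMI-1640 with 10% FBS, 2 mM L-glutamine and 50 μg/mL gentamycin at 37 °C, 5% CO2. Cells were mycoplasma-checked and >90% trypan-blue viable at start. Vehicle served as negative control; doxorubicin, oxaliplatin and piplartine were positive controls. Effect was taken as % of control absorbance, with IC50 and 95% CI from nonlinear regression.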

Experiment [19] concerns eight cancer cell lines (HL-60, K-562, HCT116, MCF-7, HepG2, HSC-3, SCC-9 and B16-F10). In words: Alamar blue cytotoxicity assay, panel of cancer cell lines. It is filed as cell-based. As to conditions: not cytotoxic at the concentrations tested, 72 h. In outline: as §1
The mark [20] stands for this setting: HL-60, 2 µM, 24 h of incubation.
[21] abbreviates: HL-60, 2 µM, 48 h of incubation.
Where [22] appears, read: HL-60, 2.5 µM, 24 h of incubation.
Where [23] appears, read: HL-60, 2.5 µM, 48 h of incubation.

In the case of `COc1cccc2c1C(=O)c1c(O)c3c(c(O)c1C2=O)C[C@@](O)(C(=O)CO)C[C@@H]3O[C@H]1C[C@H](N)[C@H](O)[C@H](C)O1` [DOX, Doxorubicin], the “ethidium bromide fluorescence (displacement from ctDNA)” value in experiment [1] is listed as “reduced the fluorescence intensity of ethidium bromide”. For the same compound, the “apoptotic cells (annexin V-FITC/PI)” value in experiment [2] is “increase in apoptotic cells”. Also, the half-maximal inhibitory concentration (IC50) (commonly the point on the concentration scale where inhibition reaches its midpoint) in experiment [3] (Homo sapiens, HSC-3, 72 h) came out at 0.3 µM; in experiment [4] (Homo sapiens, MRC5, 72 h), 1.5 µM; in [5] (Homo sapiens, K562, 72 h), 0.3 µM; in experiment [8] (Homo sapiens, HepG2, 72 h) it was 0.1 µM; in [9] (Homo sapiens, MCF7, 72 h), 1.1 µM; in experiment [10] (Homo sapiens, PBMC) it was 5.1 µM. In addition, the IC50 in [11] (Homo sapiens, HL-60, 72 h) turned out to be 0.3 µM; in experiment [13] (Mus musculus, B16-F10, 72 h), 0.1 µM; in experiment [14], 0.5 µM; in experiment [15] (Homo sapiens, HCT-116, 72 h), 0.1 µM. Moreover, in [6], the mitochondrial transmembrane potential entry is given as “reduced the mitochondrial transmembrane potential”. The “reduction of the number of viable cells” value in [7] is 57.1% and 87.9%. The caspase-3 activation entry in experiment [12] is “caused caspase-3 activation”. The cell morphology entry in experiment [16] was “cell shrinkage, chromatin condensation and nuclear fragmentation”. Besides, the “forward light scatter (FSC)” value in experiment [16] was “decrease in FSC”. Moreover, the “side scatter (SCC)” value in [16] was “transient increase in SCC”. Also, the “DNA content (%) G0/G1” value amounted to 19.9 ± 2.5 % in [17] (setting [20]) and 21.9 ± 3.0 % in experiment [17] (setting [21]). Also, the figures for the “DNA content (%) G2/M” value in experiment [17] (setting [20]) and in experiment [17] (setting [21]) were 8.9 ± 1.5% and 3.8 ± 0.9 %, respectively. The results for the “DNA content (%) S” value in experiment [17] (setting [20]) and in [17] (setting [21]) were 6.6 ± 1.6 % and 6.5 ± 0.6 %, respectively. Moreover, the figures for the “DNA content (%) Sub-G0/G1” value in experiment [17] (setting [20]) and in experiment [17] (setting [21]) were 57.2 ± 2.5 % and 65.5 ± 2.8 %, respectively.

For the compound `O=C1[O][Pt]2([NH][C@@H]3CCCC[C@H]3[NH]2)[O]C1=O` [OXA, oxaliplatin], in experiment [2], the “apoptotic cells (annexin V-FITC/PI)” value was “increase in apoptotic cells”. Further, the IC50 in experiment [3] (HSC-3, alamar blue, 72 h) was found to be 3.1 µM; in experiment [4] (MRC-5 non-cancer cells, alamar blue, 72 h), 1.3 µM; in [5] (K-562, alamar blue, 72 h), 1 µM; in experiment [8] (HepG2, alamar blue, 72 h), 2.2 µM; in experiment [9] (MCF-7, alamar blue, 72 h) it was 5.7 µM; in experiment [10] (PBMC non-cancer cells, alamar blue) it was 9.4 µM. The 50% inhibitory concentration (IC50) in experiment [11] (HL-60, alamar blue, 72 h) came out at 0.6 µM; in [13] (B16-F10, alamar blue, 72 h), 2.2 µM; in experiment [15] (HCT116, alamar blue, 72 h), 4.1 µM. Further, the mitochondrial transmembrane potential result in experiment [6] is “reduced the mitochondrial transmembrane potential”. The “reduction of the number of viable cells” value in experiment [7] was 35.6% and 67.7%. Also, the cell morphology result in [16] is “cell shrinkage, chromatin condensation and nuclear fragmentation”. For the same compound, the “forward light scatter (FSC)” value in experiment [16] is recorded as “decrease in FSC”. For the same compound, the “side scatter (SCC)” value in experiment [16] is “transient increase in SCC”. For the same compound, the figures for the “DNA content (%) G0/G1” value in [17] (setting [22]) and in experiment [17] (setting [23]) were 29.1 ± 2.4 % and 42.9 ± 2.8%, respectively. The “DNA content (%) G2/M” value in [17] (setting [22]) came to 28.1 ± 2.6 %; in [17] (setting [23]) it was 23.4 ± 2.6 %. In addition, the entries for the “DNA content (%) S” value in experiment [17] (setting [22]) and in experiment [17] (setting [23]) were 12.6 ± 2.5% and 13.2 ± 0.8%, respectively. For the same compound, the “DNA content (%) Sub-G0/G1” value was 20.7 ± 2.9 % in experiment [17] (setting [22]) and 24.8 ± 1.9 % in experiment [17] (setting [23]). Also, the cell cycle effect entry in experiment [17] (HL-60, 2.5 µM, p < 0.05) is “cell cycle arrest at the phase G2/M”.

Turning to `O=[N+]([O-])c1ccc(-c2nc(-c3ccncc3)c(-c3ccc(F)cc3)[nH]2)cc1` [PD 169316], in [2], the “effect of pretreatment on complex-induced apoptosis” value is given as “reduced the complex-induced apoptosis”.

On to `COc1cc(/C=C/C(=O)N2CCC=CC2=O)cc(OC)c1OC` [PIP, Piplartine], for which the 50% inhibitory concentration (IC50) in experiment [3] (Homo sapiens, HSC-3, 72 h) was 14.1 µM; in experiment [4] (Homo sapiens, MRC5, 72 h), 17.3 µM; in experiment [5] (Homo sapiens, K562, 72 h) it was 18.6 µM; in [8] (Homo sapiens, HepG2, 72 h), 6.3 µM; in experiment [9] (Homo sapiens, MCF7, 72 h), 10.3 µM; in [10] (Homo sapiens, PBMC), 34.2 µM. Also, the IC50 in [11] (Homo sapiens, HL-60, 72 h) is 14.1 µM; in experiment [13] (Mus musculus, B16-F10, 72 h), 10.6 µM; in experiment [14] it was 16.5 µM; in [15] (Homo sapiens, HCT-116, 72 h) it was 5.4 µM.

Consider `N#CC(=C(/N)Sc1ccccc1N)/C(C#N)=C(/N)Sc1ccccc1N` [U-0126], for which the “effect of pretreatment on complex-induced apoptosis” value in [2] is given as “reduced the complex-induced apoptosis”.

Consider `[Cl][Pt][Cl].c1ccc(P(c2ccccc2)c2ccccc2)cc1.c1ccc(P(c2ccccc2)c2ccccc2)cc1` [cis-[PtCl2(PPh3)2]], for which the IC50 in experiment [18] and in experiment [19] was more than 31.6 µM in each case.
